Experimental data published in article PMC8246884 (Journal of Medical Virology, 2020).

Legend:
HCV = conditions: cited from earlier work
[1] = Plasma pharmacokinetics on Day 14; assay type: in vivo, human; conditions: Day 14, coadministered with CDI‐31244
Summary of the method: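 Treatment-naïve adults with chronic genotype 1 HCV and no cirrhosis took oral drugs once daily for 2 weeks: a nucleotide/NS5A inhibitor combination tablet (400 mg/100 mg) plus a non-nucleoside inhibitor, 400 mg as capsules. Plasma was sampled before the first dose on Day 1 and at 0, 1, 2, 4, 6, 8, 12 and 24 h after the Day 14 dose. Validated LC-MS/MS; per-patient non-compartmental Cmax, Cmin, tmax, AUC0–24; descriptive statistics.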

| SMILES | HCV RNA viral load reduction (HCV) [log10] | Exposure [1] |
| --- | --- | --- |
| COc1c(-c2ccc3cc(NS(C)(=O)=O)ccc3c2)cc(-n2ccc(=O)[nH]c2=O)cc1C(C)(C)C [dasabuvir] | 0.95 |  |
| C[C@@]1(F)[C@H](O)[C@@H](CO)O[C@H]1n1ccc(=O)[nH]c1=O [GS‐331007] |  | consistent with reported values |
| COC[C@H]1C[C@@H](c2ncc(-c3ccc4c(c3)COc3cc5c(ccc6nc([C@@H]7CC[C@H](C)N7C(=O)[C@@H](NC(=O)OC)C(C)C)[nH]c65)cc3-4)[nH]2)N(C(=O)[C@H](NC(=O)OC)c2ccccc2)C1 [velpatasvir] |  | consistent with reported values |
| CC(C)OC(=O)[C@H](C)N[P@](=O)(OC[C@H]1O[C@@H](n2ccc(=O)[nH]c2=O)[C@](C)(F)[C@@H]1O)Oc1ccccc1 [sofosbuvir] |  | consistent with reported values |
